Screening results deposited in PubChem BioAssay by Broad Institute.
The full list was thinned out, with hits kept by preference.
T cruzi growth-1 – T. cruzi proliferation inhibition. inhibition, % at 8.34 µM. T. cruzi beta-gal in NIH3T3, GalScreen luminescence, 90 h. 5.9% of 77,000 active. AID 624255;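 active means mean inhibition above about 93%, with at least 55% of replicates each passing it, limit read from the data, passing the limit was not always enough; inconclusive means only one of those two conditions holds; inactive means neither condition holds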
IDH1 mut inh – inhibitors of human IDH1 R132H; 0.18% of 70,000 active; O75874; IDH1 R132H reductase, diaphorase/resazurin fluorescence, 60 min; inhibition, % at 10 µM; AID 624101; in the data active means inhibition above about 34%; inconclusive means no clear call, values can overlap the other calls; inactive means below about 11%;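 further: 0% = DMSO and 100% = no enzyme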
Target sequence (O75874 whole entry R132H): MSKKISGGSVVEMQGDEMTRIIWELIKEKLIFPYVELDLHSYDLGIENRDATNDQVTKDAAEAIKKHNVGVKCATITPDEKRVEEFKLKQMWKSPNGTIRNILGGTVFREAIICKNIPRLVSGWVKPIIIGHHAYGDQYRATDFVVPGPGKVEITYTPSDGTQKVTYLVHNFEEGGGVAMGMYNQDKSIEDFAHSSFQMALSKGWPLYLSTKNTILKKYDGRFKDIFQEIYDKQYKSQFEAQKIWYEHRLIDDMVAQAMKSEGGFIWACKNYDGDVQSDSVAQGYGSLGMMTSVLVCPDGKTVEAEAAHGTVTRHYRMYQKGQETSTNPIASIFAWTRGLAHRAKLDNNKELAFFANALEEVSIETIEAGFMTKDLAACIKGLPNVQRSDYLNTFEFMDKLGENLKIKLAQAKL
KDM4C inh – KDM4C (human) demethylase inhibition; inhibition, % at 12.5 µM; GST-KDM4C 2-372, H3K9me3 peptide, LANCE TR-FRET; AID 720574; 0.15% of 96,000 active;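 active means mean replicate inhibition above about 25%, with at least 55% of replicates also reaching it, limit read from the data, passing the limit was not always enough; inconclusive means only one of those two conditions met; inactive means neither condition met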
Target sequence (Q9H3R0 2-372 limits assumed): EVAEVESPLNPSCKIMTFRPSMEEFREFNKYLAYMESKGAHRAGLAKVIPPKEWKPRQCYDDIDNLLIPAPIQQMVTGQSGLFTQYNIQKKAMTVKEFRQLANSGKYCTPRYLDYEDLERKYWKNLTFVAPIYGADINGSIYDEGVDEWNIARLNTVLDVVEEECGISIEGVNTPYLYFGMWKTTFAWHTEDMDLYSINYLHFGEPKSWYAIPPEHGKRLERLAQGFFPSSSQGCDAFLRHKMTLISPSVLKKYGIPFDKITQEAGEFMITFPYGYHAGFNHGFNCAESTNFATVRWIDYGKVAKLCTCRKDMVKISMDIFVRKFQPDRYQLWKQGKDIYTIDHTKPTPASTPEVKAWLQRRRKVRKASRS
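Material: GST-tagged GASC-1 (JMJD2C) catalytic fragment, aa 2-372. Input: enzyme final amount 10 nM. Medium: HEPES buffer, pH 7.5, plus ascorbate. Reagent: H3K9me3 peptide substrate, Fe(II), 2-oxoglutarate. Doses: single dose. Times: reaction 30 min RT, detection step 1 h RT. Measured by: LANCE TR-FRET. Evaluation: Fall in 671/618 emission ratio as inhibition.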
T cruzi growth-2 – blocks T. cruzi growth in NIH3T3 host cells; shares compounds with T cruzi growth-1; AID 651739; T. cruzi beta-gal in NIH3T3, GalScreen luminescence, 90 h; 72% of 5,600 active; inhibition, % at 8.35 µM;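 active means mean replicate inhibition above about 95% and at least 55% of replicates individually reaching it, limit read from the data; inconclusive means only one of the two criteria is met; inactive means neither criterion is met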
T cruzi growth-3 – Trypanosoma cruzi proliferation inhibition; shares compounds with T cruzi growth-1; inhibition, % at 2.09 µM; 21% of 5,600 active; T. cruzi beta-gal in NIH3T3, GalScreen luminescence, 90 h;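 active means mean inhibition above about 95%, with at least 55% of replicates also reaching it, limit read from the data; inconclusive means meets just one of the two conditions; inactive means meets neither condition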;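 further: plate controls were neutral control median for no effect and positive control median for full effect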
3T3 cytotox – cytotoxicity in mouse NIH/3T3 fibroblasts. shares compounds with T cruzi growth-1. NIH/3T3 viability, CellTiter-Glo ATP luminescence, 90 h. cytotoxicity (signal decrease), % at 8.35 µM. 14% of 5,600 active;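 active means mean signal decrease across replicates above about 35% based on untreated-well scatter, with enough replicates individually passing, limit read from the data; inconclusive means no rule stated though some were filed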;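 further: 0% = median of neutral control wells and 100% = median of positive control wells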
3T3 cytotox 2 – cytotoxicity in mouse NIH/3T3 fibroblasts; shares compounds with T cruzi growth-1; NIH/3T3 viability, CellTiter-Glo ATP luminescence, 90 h; inhibition, % at 24.9 µM; 56% of 5,600 active;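 active means mean loss of cell viability signal at or above a set limit, and enough replicates individually reaching it; inconclusive means meets only the mean limit or only the replicate share; inactive means meets neither condition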;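 further: 0% = median of neutral control wells and 100% = median of positive control wells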
Numbers without * were called inactive; ? = inconclusive; nt = no result shown; ! = not confirmed by another sample.

SMILES | T cruzi growth-1 | IDH1 mut inh | KDM4C inh | T cruzi growth-2 | T cruzi growth-3 | 3T3 cytotox | 3T3 cytotox 2
CCN1[C@@H]2Cn3c(ccc(C4=CCCC4)c3=O)[C@H]1[C@@H](C(=O)N[C@@H](C)c1ccccc1)[C@@H]2CO | 27.6 | nt | -0.5 | nt | nt | nt | nt
C[C@H](CO)N1C[C@H](C)[C@@H](CN(C)C(=O)Nc2ccccc2)OCCCC[C@H](C)Oc2ccc(N(C)C)cc2C1=O | 33.6 | -0.5 | 5.6 | nt | nt | nt | nt
CCC(=O)N(C)C[C@H]1Oc2cc(C#CCC(C)C)ccc2S(=O)(=O)N([C@@H](C)CO)C[C@@H]1C | 86.7 | -0.3 | -4.4 | nt | nt | nt | nt
CN1c2ccc(Br)cc2[C@H]2[C@H](CCN2S(=O)(=O)c2ccccc2F)[C@@H]1CO | 93.3* | nt | 1.1 | 106.6* | 10.8 | 13.7 | 15.3
C[C@@H]1CN([C@@H](C)CO)S(=O)(=O)c2ccc(C#CCN(C)C)cc2O[C@H]1CN(C)Cc1ccncc1 | 107.0* | 12.8 | 5.8 | 108.0* | ? | 27.2 | 45.6*
Cc1cccc(-c2ccc([C@H]3[C@@H](CO)N4CCCCN(C(=O)c5cccnc5)C[C@@H]34)cc2)c1 | ? | nt | -0.3 | 107.7* | 41.8 | 35.8* | 22.3
Cc1ccc(S(=O)(=O)N(C)C[C@H]2Oc3ccc(NC(=O)Nc4ccc(F)cc4)cc3CC(=O)N([C@@H](C)CO)C[C@H]2C)cc1 | -28.4 | -3.4 | 0.2 | nt | nt | nt | nt
C[C@@H]1CN([C@H](C)CO)C(=O)c2cc(NC(=O)NC3CCCCC3)ccc2O[C@@H](C)CCCCO[C@H]1CN(C)C(=O)Nc1ccc(F)cc1 | nt | 0.7 | -1.9 | nt | nt | nt | nt
COc1ccccc1C#Cc1ccc([C@@H]2[C@H]3CN(S(C)(=O)=O)CCCCN3[C@H]2CO)cc1 | 93.9 | nt | -2.1 | nt | nt | nt | nt
COc1ccc(C#Cc2cnc3c(c2)C(=O)N([C@H](C)CO)C[C@@H](C)[C@H](CN(C)C(=O)c2ccccc2F)O3)cc1 | 21.1 | -0.7 | -2.1 | nt | nt | nt | nt
CN(C)C(=O)[C@H]1[C@H](CO)[C@H]2Cn3c(ccc(-c4ccccc4)c3=O)[C@@H]1N2C(=O)C1CCCC1 | 92.3 | nt | -2.6 | nt | nt | nt | nt
CCCC#Cc1cnc2c(c1)C(=O)N([C@@H](C)CO)C[C@H](C)[C@@H](CN(C)C(=O)Nc1ccccc1F)O2 | -2.1 | nt | 2.8 | nt | nt | nt | nt
CC(C)NC(=O)N(C)C[C@@H]1Oc2cc(-c3ccncc3)ccc2S(=O)(=O)N([C@@H](C)CO)C[C@H]1C | 110.9* | 4.9 | -1.1 | 82.7 | 84.4 | 10.2 | 16.0
N#C[C@H]1[C@H](c2ccccc2-c2ccc(F)cc2)[C@H](CO)N1C(=O)NC1CCCCC1 | nt | nt | 0.5 | nt | nt | nt | nt
C[C@@H]1CN([C@H](C)CO)C(=O)c2cccc(NC(=O)c3nc4ccccc4s3)c2O[C@@H]1CN(C)Cc1ccccc1 | ? | 4.2 | 0.6 | 100.2* | 50.1 | 0.6 | 25.8
O=C(C[C@H]1CC[C@H]2[C@@H](COC[C@@H](O)CN2C(=O)c2ccc3c(c2)OCO3)O1)NCCN1CCCC1 | nt | nt | 3.6 | nt | nt | nt | nt
COc1ccccc1C#Cc1ccc([C@H]2[C@H](CO)N3CCCCN(S(C)(=O)=O)C[C@@H]23)cc1 | ? | nt | -0.8 | 105.9* | 73.9 | 38.5* | 69.8*
CCS(=O)(=O)N1CCCCN2[C@H](CO)[C@H](c3ccc(C#Cc4ccccc4OC)cc3)[C@H]2C1 | -0.7 | nt | 0.1 | nt | nt | nt | nt
COCC(=O)N(C)C[C@@H]1Oc2ncc(C#Cc3ccc(F)cc3)cc2C(=O)N([C@@H](C)CO)C[C@H]1C | 63.7 | -2.5 | -1.2 | nt | nt | nt | nt
Cc1ccccc1S(=O)(=O)N(C)C[C@H]1OCc2ccccc2-c2ccccc2C(=O)N([C@H](C)CO)C[C@@H]1C | ? | -5.4 | -1.2 | 95.0* | 31.1 | -6.4 | 2.2
C/C=C/c1ccc2c(c1)O[C@H](CN(C)C(=O)Nc1cccc(F)c1)[C@@H](C)CN([C@@H](C)CO)S2(=O)=O | 41.7 | -0.2 | -1.0 | nt | nt | nt | nt
CCC(=O)N1[C@H](C(=O)Nc2ccccc2)[C@@H](CO)[C@@H]2Cn3c(ccc(-c4ccncc4)c3=O)[C@@H]21 | 12.2 | nt | 0.0 | nt | nt | nt | nt
CN1C(=O)c2cc(NC(=O)c3ccccc3)ccc2OC[C@@H]2O[C@H](CC(=O)NC3CCCC3)CC[C@H]21 | 8.2 | nt | 0.0 | nt | nt | nt | nt
C[C@H]1CN([C@@H](C)CO)S(=O)(=O)c2ccc(C#Cc3ccncc3)cc2O[C@@H]1CN(C)S(=O)(=O)c1ccc(F)cc1 | 98.4 | -0.2 | -2.2 | nt | nt | nt | nt
COCC#Cc1ccc([C@@H]2[C@H]3CN(C(=O)CN(C)C)CCCCN3[C@H]2CO)cc1 | 109.1* | nt | 1.6 | ? | 13.3 | -11.9 | 6.1
SMILES | T cruzi growth-1 | IDH1 mut inh | KDM4C inh | T cruzi growth-2 | T cruzi growth-3 | 3T3 cytotox | 3T3 cytotox 2
Cc1ccccc1S(=O)(=O)N1CC[C@H]2[C@@H](CO)N(C)c3ccc(Br)cc3[C@H]21 | 68.6 | nt | -0.7 | nt | nt | nt | nt
Cc1noc(C)c1S(=O)(=O)Nc1ccc2c(c1)C(=O)N([C@@H](C)CO)C[C@H](C)[C@@H](CN(C)Cc1ccc(C(=O)Nc3ccccc3N)cc1)O2 | nt | -0.3 | 0.5 | nt | nt | nt | nt
C/C=C/c1ccc2c(c1)O[C@@H](CN(C)C(=O)c1ccc3c(c1)OCO3)[C@@H](C)CN([C@@H](C)CO)S2(=O)=O | 27.8 | 0.1 | 4.8 | nt | nt | nt | nt
COCCNC(=O)C[C@H]1C[C@@H]2c3cc(N(C)C)ccc3O[C@@H]2[C@H](CO)O1 | nt | -1.9 | 17.2 | nt | nt | nt | nt
CN1C(=O)c2cc(NC(=O)c3ccc(C(F)(F)F)cc3)ccc2OC[C@@H]2O[C@@H](CC(=O)NC3Cc4ccccc4C3)CC[C@@H]21 | 79.0 | nt | nt | nt | nt | nt | nt
CC(C)(C)[S@](=O)N1Cc2cc(C(=O)NCCc3ccncc3)nc(-c3cccc(-c4ccc(C#N)cc4)c3)c2[C@@H]1CCO | 97.0* | -0.1 | -5.3 | 112.3* | 90.8 | 46.1* | 38.5*
C[C@H]1CN([C@@H](C)CO)S(=O)(=O)c2ccc(-c3cncnc3)cc2O[C@H]1CN(C)Cc1cncnc1 | 21.0 | 0.2 | -0.8 | nt | nt | nt | nt
CNC[C@@H]1Oc2ccc(NC(=O)Cn3cnnn3)cc2CC(=O)N([C@H](C)CO)C[C@H]1C | nt | -2.0 | -0.2 | nt | nt | nt | nt
CCn1c(SCC(=O)N2CCN(c3ccccc3)CC2)nnc1-c1ccccc1O | nt | 0.5 | nt | nt | nt | nt | nt
Cc1ccc(S(=O)(=O)N(C)C[C@H]2OCCCC[C@H](C)Oc3ccc(NS(=O)(=O)c4ccc(Cl)cc4)cc3C(=O)N([C@H](C)CO)C[C@H]2C)cc1 | 108.4* | 0.0 | 1.6 | 96.9* | 109.0* | -22.8 | ?
CN1C(=O)c2cc(NC(=O)c3cccc(F)c3)ccc2OC[C@@H]2O[C@H](CC(=O)NCC3CCCCC3)CC[C@@H]21 | 117.3* | nt | -7.0 | 93.7 | 33.8 | 42.5*! | 84.6*
COc1cccc(-c2ccc([C@@H]3[C@@H](CO)N4CCCCN(C(=O)NC(C)C)C[C@H]34)cc2)c1 | 73.8 | nt | -1.0 | nt | nt | nt | nt
Cc1ccc(S(=O)(=O)N2CC[C@@H]3[C@H](CO)Nc4ccc(-c5cccc(C(=O)N(C)C)c5)cc4[C@@H]32)cc1 | 10.9 | nt | 0.1 | nt | nt | nt | nt
